Experimental data as given in ChEMBL document CHEMBL1687778, “Genetic determinants involved in the susceptibility of Pseudomonas aeruginosa to beta-lactam antibiotics” (2010).
In brackets after ≈: the same amount, converted by molar mass.

How the values were obtained:
Pseudomonas aeruginosa [1] = assay: Antimicrobial activity against Pseudomonas aeruginosa PA14 PA5001 harboring mutation in putative glycosyl-transferase by broth microdilution method relative to wild type
[2] = tested on: Pseudomonas aeruginosa PAO1; assay: Activity of Beta-lactamase in Pseudomonas aeruginosa PAO1 PA4522 harboring ampD mutant gene assessed as nitrocefin hydrolysis per mg of protein by spectrophotometry
Method in brief: (§1)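 Cells grown to OD600 1.0, pelleted and resuspended in 0.1 M KH2PO4-Na2HPO4 pH 7.0. Crude extract made by two freeze-thaw cycles plus sonication on ice. β-Lactamase read as absorbance change at 485 nm with 50 µM nitrocefin in the same pH 7.0 phosphate buffer. Extract protein measured by BCA against a bovine serum albumin standard.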

[3] = tested on: Pseudomonas aeruginosa PAO1; assay: Activity of wild type Pseudomonas aeruginosa PAO1 Beta-lactamase assessed as nitrocefin hydrolysis per mg of protein by spectrophotometry
Method in brief: as §1

[4] = tested on: Pseudomonas aeruginosa PA14; assay: Activity of Beta-lactamase in Pseudomonas aeruginosa PA14 PA3047 harboring complemented dacB mutant gene assessed as nitrocefin hydrolysis per mg of protein by spectrophotometry
Method in brief: as §1

[5] = tested on: Pseudomonas aeruginosa PAO1; assay: Activity of Beta-lactamase in Pseudomonas aeruginosa PAO1 PA4020 harboring mpl mutant gene assessed as nitrocefin hydrolysis per mg of protein by spectrophotometry
Method in brief: as §1

[6] = tested on: Pseudomonas aeruginosa PAO1; assay: Activity of Beta-lactamase in Pseudomonas aeruginosa PAO1 PA3047 harboring dacB mutant gene assessed as nitrocefin hydrolysis per mg of protein by spectrophotometry
Method in brief: as §1

[7] = tested on: Pseudomonas aeruginosa PAO1; assay: Activity of Beta-lactamase in Pseudomonas aeruginosa PAO1 PA4109 harboring ampR mutant gene assessed as nitrocefin hydrolysis per mg of protein by spectrophotometry
Method in brief: as §1

[8] = tested on: Pseudomonas aeruginosa PA14; assay: Activity of Beta-lactamase in Pseudomonas aeruginosa PA14 PA3047 harboring dacB mutant gene assessed as nitrocefin hydrolysis per mg of protein by spectrophotometry
Method in brief: as §1

Pseudomonas aeruginosa [9] = assay: Antimicrobial activity against wild type Pseudomonas aeruginosa harboring pBBR1MCS-3 by Etest method

CC(C)(O/N=C(\C(=O)N[C@@H]1C(=O)N2C(C(=O)[O-])=C(C[n+]3ccccc3)CS[C@H]12)c1csc(N)n1)C(=O)O [CEFTAZIDIME]
fold change (FC) (Pseudomonas aeruginosa [1]): 3 | Activity [2]: 74 nmol/min | Activity [3]: 6.9 nmol/min | Activity [4]: 3.8 nmol/min | Activity [5]: 168 nmol/min | Activity [6]: 274 nmol/min | Activity [7]: 111 nmol/min | Activity [8]: 110 nmol/min

C[C@@H](O)[C@H]1C(=O)N2C(C(=O)O)=C(SCCNC=N)C[C@H]12 [IMIPENEM ANHYDROUS]
MIC (Pseudomonas aeruginosa [9]): 0.5 µg/mL (≈ 1.67 µM)
